hERG protect – compounds protecting human hERG from proarrhythmic drug block; CHO-hERG, FluxOR thallium flux, dofetilide IC70 present; activation (rescue from dofetilide block), less the hit threshold, % at 10 µM; hit rate 0.51% among 310,000;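 active = activation above the mean of controls blocked by dofetilide plus 5 SD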;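 note: thallium influx through hERG after potassium depolarization seen as dye fluorescence rise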
KCNQ1 act – potentiators or activators of human KCNQ1 potassium channel; P51787; CHO-K1 KCNQ1, thallium flux FluxOR fluorescence; active compounds read high; B-score at 10 µM; hit rate 0.35% among 310,000;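 active = fluorescence ratio B-score, a plate-corrected score, at least three library SD, with initial intensity B-score within 5 SD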
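Doses: Single concentration per compound, DMSO matched to controls | Test system: KCNQ1-transfected CHO-K1 cells | Timing: 90 min dye loading and 20 min compound exposure, both at room temperature | Measured by: Kinetic FluxOR thallium fluorescence, 10-s 1-Hz baseline, 110-s post-stimulus read | Medium: Assay buffer with matched DMSO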
KCNK3 block – human KCNK3 channel inhibition, primary screen; O14649; B-score at 10 µM; CHO-KCNK3 thallium flux, FluxOR fluorescence; active compounds read low; hit rate 0.84% among 340,000;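 active = B-score under library mean minus 4 SD, starting fluorescence ratio at most library mean plus 5 SD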;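 note: more negative B-score means stronger inhibition of thallium flux through KCNK3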
Target sequence (O14649 whole entry, looked up): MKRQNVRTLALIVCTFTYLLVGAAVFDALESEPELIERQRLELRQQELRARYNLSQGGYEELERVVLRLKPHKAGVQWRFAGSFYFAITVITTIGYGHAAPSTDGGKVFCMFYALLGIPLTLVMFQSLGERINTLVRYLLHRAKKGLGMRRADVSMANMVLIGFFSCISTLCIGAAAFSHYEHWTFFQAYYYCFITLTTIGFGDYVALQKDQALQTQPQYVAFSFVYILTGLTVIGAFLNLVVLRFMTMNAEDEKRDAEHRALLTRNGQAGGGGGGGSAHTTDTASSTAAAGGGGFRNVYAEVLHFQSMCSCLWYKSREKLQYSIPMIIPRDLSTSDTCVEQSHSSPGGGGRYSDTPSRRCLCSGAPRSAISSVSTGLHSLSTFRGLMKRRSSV
KCNK9 inh – human KCNK9 channel inhibition; hit rate 1.2% among 310,000; B-score at 10 µM; HEK293 KCNK9, FluxOR thallium flux fluorescence; active compounds read low; Q9NPC2;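 active = ratio B-score over 3 SD below the library mean, with starting fluorescence within 5 SD of its mean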;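 note: negative B-score means less thallium flux so channel inhibition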
Target sequence (Q9NPC2 whole entry, looked up): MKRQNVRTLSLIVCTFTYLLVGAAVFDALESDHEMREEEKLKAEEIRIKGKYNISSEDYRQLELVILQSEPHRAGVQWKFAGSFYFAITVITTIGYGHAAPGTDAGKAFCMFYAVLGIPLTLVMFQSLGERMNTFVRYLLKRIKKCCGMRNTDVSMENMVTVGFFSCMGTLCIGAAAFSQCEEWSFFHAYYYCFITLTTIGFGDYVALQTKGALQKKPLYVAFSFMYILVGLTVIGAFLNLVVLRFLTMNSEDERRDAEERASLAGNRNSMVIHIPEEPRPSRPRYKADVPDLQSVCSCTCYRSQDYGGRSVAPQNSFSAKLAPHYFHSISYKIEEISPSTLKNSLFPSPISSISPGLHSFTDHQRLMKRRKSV
KCNQ1 block – blocks the human KCNQ1 potassium channel | hit rate 1.3% among 310,000 | P51787 | B-score at 10 µM | CHO-K1 KCNQ1, FluxOR thallium flux fluorescence; active compounds read high;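 active = compounds whose thallium flux B-score, printed positive for inhibition, exceeds three library SD while starting fluorescence stays within three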;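 note: channel opened by potassium depolarization with thallium stimulus after 20 min compound exposure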
Cl transport mod – modulates chloride dependent transport by human KCC2; hit rate 2.2% among 190,000; B-score of Tl+ flux slope (higher = more flux/activation; lower = inhibition) at 10 µM; KCC2 cells, thallium flux FluoZin-2 fluorescence; Q9H2X9;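 active = thallium flux slope and its plate-corrected score both differing from the plate sample mean at a set confidence after two filtering rounds, in either direction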;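 note: slope of fluorescence scaled to starting intensity during 10 to 20 s after thallium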
KCNK3 inh conf – confirmation of human KCNK3 two-pore domain potassium channel inhibitors | shares compounds with KCNK3 block | CHO-KCNK3 thallium flux, FluxOR fluorescence; 0% buffer, 100% carvedilol maximal block | ratio percent of control, % at 10 µM | hit rate 99% among 2,400 | AID 651638;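 active = ratio percent of control, averaged over triplicates, above buffer control mean plus 5 SD, cut at about 64% in these data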;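 note: ratio is the fluorescence rise from min to max over baseline after thallium stimulus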
KCNK3 noninduced – activity in cells without induced KCNK3 expression. shares compounds with KCNK3 block. non-induced KCNK3 parental cells, FluxOR thallium flux; active compounds read low. thallium flux ratio (lower = more inhibition) at 10 µM. hit rate 40% among 2,400. AID 651747;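 active = thallium flux ratio, averaged over three wells, more than 5 SD below the buffer control mean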;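 note: host cells are CHO cells without KCNK3 induction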
Each line names hits and unclear results; the compound was inactive in the other large screens (follow-up assays come after a bar, where shown). Only some compounds are listed: those with a hit (about 4.1% of all), similar ones and a draw of the others.

O=C(CN1C(=O)CCOc2ccccc21)Nc1ccc(Cl)c(S(=O)(=O)N2CCOCC2)c1	none (no result: hERG protect, KCNQ1 act, KCNK9 inh, KCNQ1 block, Cl transport mod)
Cc1ccc(C(=O)c2cnc3ccccc3c2-c2ccccc2)cc1	KCNK3 block -9.78 | KCNK3 inh conf 117.7 | KCNK3 noninduced 0.127
O=C(c1ccccc1)N(c1ccccc1)c1nccc2ccccc12	none (no result: hERG protect, KCNQ1 act, KCNK9 inh, KCNQ1 block, Cl transport mod)
O=C(N/N=C/c1ccc(O)cc1)c1cc[n+](Cc2ccccc2)cc1	none
Cc1cc(N/N=C/c2ccc3c(c2)OCO3)nc2ccccc12	KCNK3 block -11 | KCNK3 inh conf 113 | KCNK3 noninduced inactive
Cc1ccc(S(=O)(=O)N(C)C)cc1NC(=O)COC(=O)Cc1ccccc1F	none (no result: Cl transport mod)
N#Cc1cccc(NC(=O)CNc2cccc(S(=O)(=O)N3CCCCC3)c2)c1	none (no result: Cl transport mod)
O=C(Nc1cc(Cl)ccc1Cl)N1CCN(C(=O)Nc2cc(Cl)ccc2Cl)CC1	none (no result: hERG protect, KCNQ1 act, KCNK9 inh, KCNQ1 block, Cl transport mod)
COc1c(C(=O)Nc2ccc(Br)cn2)ccc2ccccc12	KCNK3 block -11.4, KCNK9 inh -7.25 (no result: Cl transport mod) | KCNK3 inh conf 97.0 | KCNK3 noninduced 0.157
Cc1cccc(OCc2nc(C#N)c(NCc3ccc4c(c3)OCO4)o2)c1	KCNK3 block -11 (no result: Cl transport mod) | KCNK3 inh conf 138 | KCNK3 noninduced 0.1
COc1ccc(OC)c(NC(=O)c2ccc(OC3CSC3)cc2)c1	KCNK3 block -9.1 | KCNK3 inh conf 102 | KCNK3 noninduced inactive
Cc1cc(C(=O)OCC(=O)N(C)c2ccccc2)c(C)o1	none (no result: hERG protect, KCNQ1 act, KCNK9 inh, KCNQ1 block, Cl transport mod)
Nc1ccc(C(=O)NN2C(=O)[C@H](Cl)C2c2ccc(Cl)cc2)cc1 (some centres undefined)	none (no result: hERG protect, KCNQ1 act, KCNK9 inh, KCNQ1 block, Cl transport mod)
O=C(O)C1CCN(S(=O)(=O)c2ccc(Cl)s2)CC1	none (no result: hERG protect, KCNQ1 act, KCNK9 inh, KCNQ1 block, Cl transport mod)
Cc1ccc(C(=O)CC(=O)c2ccccc2C)c(O)c1	none (no result: Cl transport mod)
Cc1ccc(S(=O)(=O)N2CCN(C(=O)c3ccc(N4CCC(C)CC4)c([N+](=O)[O-])c3)CC2)cc1	none (no result: hERG protect, KCNQ1 act, KCNK9 inh, KCNQ1 block, Cl transport mod)
C=CCNc1nc(Nc2ccc([N+](=O)[O-])cc2)nc(OC)n1	none
Cc1nc(-c2ccccc2)sc1C(=O)CSc1ccc(F)cc1	KCNK3 block -13 (no result: Cl transport mod) | KCNK3 inh conf 96 | KCNK3 noninduced inactive
Cc1ccc(S(=O)(=O)N(C)C)cc1NC(=O)COC(=O)c1c(-c2ccccc2)noc1C	KCNK3 block -9 (no result: Cl transport mod) | KCNK3 inh conf 91 | KCNK3 noninduced inactive
Cc1ccc(NC(=O)c2ncn(CCCN3CCN(c4ncccn4)CC3)n2)cc1C	none (no result: hERG protect, KCNQ1 act, KCNK9 inh, KCNQ1 block, Cl transport mod)
CN1/C(=C/C(=O)C2CC2)C(C)(C)c2ccccc21	none
CC(=O)c1cccc(N(CC(=O)Nc2ccc(S(=O)(=O)N3CCCC3)cc2)S(C)(=O)=O)c1	KCNK3 block -9.5 (no result: Cl transport mod) | KCNK3 inh conf inactive | KCNK3 noninduced inactive
COc1ccccc1/C=N/NC(=O)c1cccc(NC(=O)c2ccccc2Cl)c1	KCNK3 block -9.5, KCNK9 inh -7.1 | KCNK3 inh conf 100 | KCNK3 noninduced inactive
CCc1ncc(CN2CCCC(C(=O)Nc3cccc(-c4cccc(C)c4)c3)C2)cn1 (centres undefined)	KCNK3 block -11 (no result: Cl transport mod) | KCNK3 inh conf 115 | KCNK3 noninduced 0.15
Cc1cccc(C)c1OCc1cc(C(=O)N2CCCC2c2nonc2C)no1 (centres undefined)	KCNK3 block -9.4 (no result: Cl transport mod) | KCNK3 inh conf 108 | KCNK3 noninduced inactive
O=C(CCCSCCCC(=O)NN=Cc1ccccc1)NN=Cc1ccccc1	none (no result: hERG protect, KCNQ1 act, KCNK9 inh, KCNQ1 block, Cl transport mod)
CC(C)N(C)Cc1cn(C)nc1-c1ccc(Oc2ccccc2)cc1	none (no result: Cl transport mod)
COc1ccc(C(=O)Nc2cc3c(cc2OC)CCCC3)cc1Br	KCNK3 block -13 | KCNK3 inh conf 105 | KCNK3 noninduced 0.15
C(=C\CSc1nnnn1-c1ccccc1)/CSc1nnnn1-c1ccccc1	KCNK3 block -9.7 | KCNK3 inh conf 106 | KCNK3 noninduced inactive
COc1ccc(/C=N/Nc2nc(Nc3ccccc3)nc(N3CCCCC3)n2)c(OC)c1	none
Oc1ccc(Cl)cc1C1=NNC(c2cc(Br)cc3c2OCOC3)C1 (centres undefined)	KCNK3 block -8.8 | KCNK3 inh conf 96 | KCNK3 noninduced inactive
COc1ccc(Cl)cc1NC(=O)C1Cc2cc(S(=O)(=O)N3CCCC3)ccc2N1C(C)=O (centres undefined)	KCNK3 block -9.41 (no result: Cl transport mod) | KCNK3 inh conf 102.0 | KCNK3 noninduced inactive
Cc1ccccc1NC(C)C(=O)N/N=C/c1ccccc1OCc1cccc(Br)c1 (centres undefined)	KCNK3 block -10.5 | KCNK3 inh conf 92.0 | KCNK3 noninduced 0.158
Cc1nn(-c2ccccc2)c(N2CCCC2)c1/C=C1\N=C(c2ccc(F)cc2)OC1=O	none
COc1ccc(-n2c(Cc3ccccc3)nnc2SCC(=O)N2CCCc3ccccc32)cc1	KCNK3 block -12 | KCNK3 inh conf 87 | KCNK3 noninduced inactive
O=C(CSc1nc(-c2ccc(F)cc2)nc2ccc(F)cc12)Nc1cccc(C(=O)O)c1	none
CC(C)(C)c1cc(CN2CCN(CCO)CC2)cc(C(C)(C)C)c1O	none (no result: Cl transport mod)
CCC(C)c1ccc(NC(=O)C2CC3CCC2C3)cc1 (centres undefined)	KCNK3 block -9.4, KCNK9 inh -6.6 (no result: Cl transport mod) | KCNK3 inh conf 116 | KCNK3 noninduced inactive
Cc1ccc(NC(=O)Cn2c(=O)n(Cc3ccco3)c(=O)c3ccccc32)c(C)c1	none
CCNc1ccc(Br)cc(C(=O)/C=C/c2ccc(Cl)cc2)c1=O	none
Cc1ccc(NC(=S)N(C)C(c2ccccc2)c2ccccc2)cc1C	KCNK3 block -9.1 (no result: Cl transport mod) | KCNK3 inh conf 134 | KCNK3 noninduced 0.12
CN(C(=S)Nc1ccc(F)cc1)C(c1ccccc1)c1ccccc1	KCNK3 block -11 (no result: Cl transport mod) | KCNK3 inh conf 115 | KCNK3 noninduced inactive
C=C(C)CSc1nc(N)cc(=O)[nH]1	KCNK3 block -21.1 | KCNK3 inh conf 67.0 | KCNK3 noninduced inactive
CCN(CC)S(=O)(=O)c1cc(NC(=O)C(=O)c2c(-c3ccccc3)cc3ccccn23)ccc1C	KCNK3 block -10 | KCNK3 inh conf 105 | KCNK3 noninduced inactive
CN1CCN(C2=C(NS(=O)(=O)c3cccs3)C(=O)c3ccccc3C2=O)CC1	none
CC1=CN(S(=O)(=O)c2ccc(C)cc2)C[C@@H]2[C@H]3CC[C@H](C3)[C@H]12	none (no result: hERG protect, KCNQ1 act, KCNK9 inh, KCNQ1 block, Cl transport mod)
COc1ccc(CC2(CO)CCN(Cc3cccc4nccnc34)CC2)cc1	none
COc1cc2c(cc1NC(=O)c1ccc(C(C)(C)C)cc1)CCCC2	KCNK3 block -10 | KCNK3 inh conf 105 | KCNK3 noninduced inactive
